Experimental data: ChEMBL document CHEMBL2390837, “Synthesis, cytotoxic activity and DNA-interaction studies of novel anthraquinone-thiosemicarbazones with tautomerizable methylene group” (Eur J Med Chem, 2013)
Activity calls are given as the source filed them. No cut-off for these calls is given here.

Tests used:
[1] = tested on: DNA; assay: Binding affinity to calf thymus DNA at 20 to 80 uM after 1.5 hrs by UV-vis spectrophotometric analysis; assay type: nucleic-acid assay; settings: Bos taurus
Summary of the method: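 UV–Vis spectra (200–800 nm, 1 cm cells) of compound at 20, 40, 60 or 80 μM, with or without 0.12 mM CT-DNA. CT-DNA was dissolved in 10 mM Tris-HCl pH 7.9. Mixtures were in 40 mM bicarbonate buffer pH 8.4, incubated 1.5 h at 37 °C with occasional vortexing.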

[2] = tested on: HeLa; assay: Cell cycle arrest in human HeLa cells assessed as accumulation at G1 phase at 2 times IC50 after 24 hrs by propidium iodide staining-based FACS flow cytometric analysis (reference value: 51.97%); assay type: functional
[3] = tested on: HeLa; assay: Cell cycle arrest in human HeLa cells assessed as accumulation at subG1 phase at IC50 after 24 hrs by propidium iodide staining-based FACS flow cytometric analysis (reference value: 9.10%); assay type: functional
[4] = tested on: HeLa; assay: Cell cycle arrest in human HeLa cells assessed as accumulation at G2/M phase at IC50 after 24 hrs by propidium iodide staining-based FACS flow cytometric analysis (reference value: 21.66%); assay type: functional
[5] = tested on: HeLa; assay: Cell cycle arrest in human HeLa cells assessed as accumulation at S phase at IC50 after 24 hrs by propidium iodide staining-based FACS flow cytometric analysis (reference value: 16.22%); assay type: functional
[6] = tested on: Escherichia coli; assay: Induction of Escherichia coli XL1 blue pUC18 DNA cleavage assessed as conversion of supercoiled DNA to relaxed circular DNA at 2 mM after 90 mins by agarose gel electrophoresis
Summary of the method: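 Supercoiled pUC18 (262 ng, from E. coli XL1 blue) incubated with 2 mM compound in 20 μL of 40 mM bicarbonate buffer pH 8.4 at 37 °C for 90 min. Reaction stopped with loading buffer. Analyzed on 1% agarose in TAE pH 8.24 at 80 V and stained with ethidium bromide (0.5 µg/mL).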

[7] = tested on: K562; assay: Cytotoxicity against human K562 cells after 72 hrs by MTT assay; assay type: functional, cell-based; settings: K562, 72 h
Summary of the method: (§1)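 Cells seeded in 96-well plates: HeLa 2000, MDA-MB-361 7000, MDA-MB-453 3000, K562, A549 and MRC-5 5000 per well. Compounds added at 5–100 μM (final), DMSO ≤0.5%, in RPMI-1640 with 10% FBS. Added after 24 h, except K562 at 2 h after seeding. Exposure 72 h, then MTT 4 h at 37 °C, SDS solubilization, A570 read. IC50 is the mean ± SD of three independent experiments.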

[8] = tested on: MDA-MB-361; assay: Cytotoxicity against human MDA-MB-361 cells after 72 hrs by MTT assay; assay type: functional, cell-based; settings: MDA-MB-361, 72 h; summary of the method: as §1
[9] = tested on: MDA-MB-453; assay: Cytotoxicity against human MDA-MB-453 cells after 72 hrs by MTT assay; assay type: functional, cell-based; settings: MDA-MB-453, 72 h; summary of the method: as §1
[10] = tested on: A549; assay: Cytotoxicity against human A549 cells after 72 hrs by MTT assay; assay type: functional, cell-based; settings: A549, 72 h; summary of the method: as §1
[11] = tested on: MRC5; assay: Cytotoxicity against human MRC5 cells after 72 hrs by MTT assay; assay type: cell-based; settings: MRC5, 72 h; summary of the method: as §1
[12] = tested on: Radical scavenging activity; assay: Antioxidant activity assessed as DPPH radical scavenging activity after 30 mins by spectrophotometric analysis; assay type: functional
Summary of the method: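 Test solutions at 8–1000 μM in methanol mixed 1:1 by volume with 200 μM DPPH in methanol, kept 30 min in the dark at room temperature. Absorbance read at 517 nm against blanks without DPPH. Percent scavenging = (A_DPPH − A_sample)/A_DPPH × 100. IC50 (concentration halving DPPH absorbance) read from a plot of % versus concentration. Ascorbic acid and BHT used as standards.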

[13] = tested on: HeLa; assay: Cell cycle arrest in human HeLa cells assessed as accumulation at G1 phase at IC50 after 24 hrs by propidium iodide staining-based FACS flow cytometric analysis (reference value: 51.97%); assay type: functional
[14] = tested on: HeLa; assay: Cell cycle arrest in human HeLa cells assessed as accumulation at subG1 phase at 2 times IC50 after 24 hrs by propidium iodide staining-based FACS flow cytometric analysis (reference value: 9.10%); assay type: functional
[15] = tested on: HeLa; assay: Cell cycle arrest in human HeLa cells assessed as accumulation at S phase at 2 times IC50 after 24 hrs by propidium iodide staining-based FACS flow cytometric analysis (reference value: 16.22%); assay type: functional
[16] = tested on: HeLa; assay: Cell cycle arrest in human HeLa cells assessed as accumulation at G2/M phase at 2 times IC50 after 24 hrs by propidium iodide staining-based FACS flow cytometric analysis (reference value: 21.66%); assay type: functional
[17] = tested on: HeLa; assay: Cytotoxicity against human HeLa cells after 72 hrs by MTT assay; assay type: functional, cell-based; summary of the method: as §1
[18] = tested on: HeLa; assay: Induction of apoptosis in human HeLa cells at IC90 after 24 hrs by propidium iodide staining-based FACS flow cytometric analysis in presence of caspase-8 inhibitor Z-IETD-FMK; assay type: functional, cell-based
[19] = tested on: HeLa; assay: Induction of apoptosis in human HeLa cells at IC90 after 24 hrs by propidium iodide staining-based FACS flow cytometric analysis in presence of caspase-3 inhibitor Z-DEVD-FMK; assay type: functional, cell-based
[20] = tested on: HeLa; assay: Induction of apoptosis in human HeLa cells at IC90 after 24 hrs by propidium iodide staining-based FACS flow cytometric analysis in presence of caspase-9 inhibitor Z-LEHD-FMK; assay type: functional, cell-based
[21] = tested on: DNA; assay: Binding affinity to calf thymus DNA after 1.5 hrs by spectroscopic titration; assay type: nucleic-acid assay; settings: Bos taurus
Summary of the method: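 Absorbance titration in 40 mM bicarbonate buffer pH 8.4. Compound held fixed at 40 μM, CT-DNA varied at (0.2–1.6) × 10⁻⁴ M. Mixtures incubated 1.5 h at 37 °C, then UV–Vis spectra recorded from 200 to 800 nm. K_B taken from a plot of [DNA]/(εA − εF) versus [DNA].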

[22] = tested on: HeLa; assay: Cell cycle arrest in human HeLa cells assessed as accumulation at subG1 phase after 24 hrs by propidium iodide staining-based FACS flow cytometric analysis; assay type: functional

SMILES	Activity [1]	Activity [2]	Activity [3]	Activity [4]	Activity [5]	Activity [6]	IC50 [7] [µM]	IC50 [8] [µM]	IC50 [9] [µM]	IC50 [10] [µM]	IC50 [11] [µM]	IC50 [12] [µM]	Activity [13]	Activity [14]	Activity [15]	Activity [16]	IC50 [17] [µM]	Activity [18]	Activity [19]	Activity [20]	other results
CCOC(=O)/C(CC(=O)c1cccc2c1C(=O)c1ccccc1C2=O)=N\NC(=S)NC1CCCCC1	Active	Active	Active	Active	Active	inactive	2.35	32.6	4.64	13.9	13.6	16.4	Active	Active	Active	Active	9.15	Active	Active	Active	–
CCOC(=O)/C(=C/C(=O)c1cccc2c1C(=O)c1ccccc1C2=O)Nc1ccccc1	–	–	–	–	–	–	100	100	100	100	100	–	–	–	–	–	100	–	–	–	–
CCOC(=O)/C(CC(=O)c1cccc2c1C(=O)c1ccccc1C2=O)=N\NC(=S)NCc1ccco1	Active	Active	Active	Active	Active	inactive	2.63	47.8	19.4	22.6	38.6	35.8	Active	Active	Active	Active	19	Active	Active	Active	–
CCOC(=O)/C(CC(=O)c1cccc2c1C(=O)c1ccccc1C2=O)=N\NC(=S)Nc1ccc(C)cc1	Active	Active	Active	Active	Active	inactive	3.97	32.6	11.3	22.5	30.3	41	Active	Active	Active	Active	21	Active	Active	Active	Kb [21]: 2.91 ×10⁹ /M
CCCCNC(=S)N/N=C(/CC(=O)c1cccc2c1C(=O)c1ccccc1C2=O)C(=O)OCC	Active	Active	Active	Active	Active	inactive	3.8	30.8	11.5	19.6	21.1	25.8	Active	Active	Active	Active	10.9	Active	Active	Active	–
CCOC(=O)/C(CC(=O)c1cccc2c1C(=O)c1ccccc1C2=O)=N\NC(=S)NCc1cccnc1	Active	Active	Active	Active	Active	inactive	2.17	50.5	17.7	23.4	13.6	46.9	Active	Active	Active	Active	18.1	Active	Active	Active	–
CCOC(=O)/C(CC(=O)c1cccc2c1C(=O)c1ccccc1C2=O)=N\Nc1ccccc1	–	–	–	–	–	–	40	40	40	40	40	–	–	–	–	–	40	–	–	–	–
CCOC(=O)/C(CC(=O)c1cccc2c1C(=O)c1ccccc1C2=O)=N\NC(=S)NCc1cccs1	Active	40.07%	28.61%	15.34%	20.62%	inactive	2.8	25.4	13.5	12.9	24.4	66.5	32.36%	36.27%	13.79%	3.79%	8.25	Active	Active	Active	Activity [22]: Dose-dependent effect
CCOC(=O)/C(CC(=O)c1cccc2c1C(=O)c1ccccc1C2=O)=N/NC(N)=S	Active	Active	Active	Active	Active	inactive	7.99	30.7	13.6	29	36.2	20.5	Active	Active	Active	Active	14.4	Active	Active	Active	Kb [21]: 0.55 ×10⁹ /M
O=C1O[C@H]([C@@H](O)CO)C(O)=C1O [ASCORBIC ACID]	–	–	–	–	–	–	–	–	–	–	–	15.9	–	–	–	–	–	–	–	–	–
Cc1cc(C(C)(C)C)c(O)c(C(C)(C)C)c1 [BUTYLATED HYDROXYTOLUENE]	–	–	–	–	–	–	–	–	–	–	–	33.9	–	–	–	–	–	–	–	–	–
CCOC(=O)/C(CC(=O)c1cccc2c1C(=O)c1ccccc1C2=O)=N\NC(=S)Nc1ccccc1	Active	44.72%	11.21%	24.11%	17.82%	inactive	3.59	6.61	6.91	9.89	11.8	26.2	44.66%	23.74%	19.4%	7.61%	8.19	Active	Active	Active	Activity [22]: Dose-dependent effect; Kb [21]: 9.3 ×10⁹ /M
CC[n+]1c(-c2ccccc2)c2cc(N)ccc2c2ccc(N)cc21	–	–	–	–	–	–	–	–	–	–	–	–	–	–	–	–	–	–	–	–	Kb [21]: 7 ×10⁷ /M
